In ChEMBL document CHEMBL2151035, “Diarylcyclopentendione metabolite obtained from a Preussia typharum isolate procured using an unconventional cultivation approach” (J Nat Prod, 2012) one finds Activity and IC50 data, which are given here for 5 molecules.

The subject of test [1] is Staphylococcus aureus. The experiment in a line: Antibacterial activity against methicillin-resistant Staphylococcus aureus up to 30 uM after 24 hrs. The class given is functional, organism-based.
Test [2] relates to Radical scavenging activity. The experiment in a line: Antioxidant activity assessed as DPPH free radical scavenging activity after 30 mins. It counts as functional. In short, it runs like this: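 Test samples taken up as 10 mM DMSO stocks, dissolved in 2-propanol. 50 μL of sample, or 2-propanol vehicle as negative control, mixed with 150 μL DPPH in 2-propanol (40 uM). Shaken, stood 30 min, absorbance read at 520 nm. Percent inhibition computed against control wells. Triplicates. IC50 taken as the concentration scavenging 50% of DPPH radicals. Ascorbic acid as positive control.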
On the technique in general: DPPH is a stable violet radical that fades when it is reduced.

For test [3], the system named is Aspergillus fumigatus. Put plainly: Antifungal activity against Aspergillus fumigatus up to 30 uM after 48 hrs. The class given is functional, organism-based.
The test system of test [4] is Klebsiella pneumoniae. The experiment in a line: Antibacterial activity against Klebsiella pneumoniae up to 30 uM after 24 hrs. It counts as functional, organism-based.
Test [5] has as its system Radical scavenging activity. Put plainly: Antioxidant activity assessed as DPPH free radical scavenging activity up to 30 uM after 30 mins. The class given is functional. Summed up:
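Samples from 10 mM DMSO stocks were diluted in 2-propanol and mixed with DPPH in 2-propanol (40 uM solution as added). Controls were ascorbic acid (positive) and 2-propanol vehicle (negative). Plates were shaken and left for 30 min, then absorbance was read at 520 nm. Percent inhibition was calculated against control wells, in triplicate. IC50 is the concentration scavenging 50% of DPPH radicals.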

Each structure is given as a SMILES string. The source made the active and inactive calls. No cut-off for these calls is given here.

Consider `COc1cc(C)c(Oc2cc(C)cc(O)c2O)c(O)c1`, for which the result in test [1], in test [3] and in test [4] was inactive. Further, the IC50 in test [2] worked out at 11.6 µM.

Consider `COc1cc(C)c(Oc2cc(C)cc(O)c2)c(O)c1`, for which the outcome in test [1], in test [5], in test [3] and in test [4] was inactive.

Consider `COc1cc(C2=CC(=O)[C@@](C)(c3ccc(O)c(OC)c3)C2=O)ccc1O`, for which the outcome in test [1], in test [5], in test [3] and in test [4] was inactive.

On to `O=C1O[C@H]([C@@H](O)CO)C(O)=C1O` [ASCORBIC ACID], for which the IC50 in test [2] was 5.6 µM.

Take `COc1cc(C)c(Oc2cc(C)cc(OC)c2O)c(O)c1`: the outcome in test [1], in test [3] and in test [4] was inactive. Besides, the IC50 in test [2] is 7.9 µM.

As a reminder, the IC50 is the point on the concentration scale where inhibition reaches its midpoint.
